Source: ChEMBL document CHEMBL1134630, “Synthesis, DNA cross-linking activity, and cytotoxicity of dimeric mitomycins” (J Med Chem, 2001)
Converted amounts (≈) assume the structure as drawn.

Columns and labels:
[1] = tested on: PC-3; assay: in vitro inhibition of tumor cell growth in cultured PC-3 human tumor cell line; assay type: functional, cell-based
In short: (§1)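 Human tumour cell lines grown in RPMI-1640 with 25 mM HEPES, 2% NaHCO3, 10% fetal bovine serum and 100 μg/mL kanamycin at 37 °C under 5% CO2. Cells had 3 days of continuous compound exposure in 96-well plates. Fixed with 10% TCA and stained with 0.4% sulforhodamine B; dye dissolved in 20 mM Tris pH 8.0 and read at 562 nm. Treatments run in duplicate. IC50 interpolated from fitted dose-response curves.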

[2] = tested on: HCT-8; assay: in vitro inhibition of tumor cell growth in cultured HCT-8 human tumor cell line; assay type: functional, cell-based; in short: as §1
[3] = Mean IC50 for all seven tumor cell lines was determined; assay type: functional; in short: as §1
[4] = tested on: HepG2; assay: in vitro inhibition of tumor cell growth in cultured HepG2 human tumor cell line; assay type: functional, cell-based; in short: as §1
[5] = tested on: U-87 MG; assay: in vitro anticancer activity against cultured U87MG (glioblastoma) human tumor cell line; assay type: functional, cell-based, U-87MG ATCC; in short: as §1
[6] = tested on: A549; assay: in vitro anticancer activity against cultured A549 human tumor(lung) cell line; assay type: functional, cell-based; in short: as §1
[7] = tested on: KB; assay: in vitro anticancer activity against cultured KB(epidermoid) human tumor cell line; assay type: functional, cell-based; in short: as §1
[8] = tested on: MCF7; assay: in vitro inhibition of tumor cell growth in cultured MCF-7 human tumor cell line; assay type: functional, cell-based; in short: as §1
[9] = tested on: A549; assay: in vitro inhibition of tumor cell growth in cultured A549 human tumor cell line; assay type: functional, cell-based; in short: as §1
[10] = tested on: U-87 MG; assay: in vitro inhibition of tumor cell growth in cultured U87MG human tumor cell line; assay type: functional, cell-based, U-87MG ATCC; in short: as §1
[11] = tested on: KB; assay: in vitro inhibition of tumor cell growth in cultured KB human tumor cell line; assay type: functional, cell-based; in short: as §1

SMILES	IC50 [1]	IC50 [2]	Mean IC50 [3]	IC50 [4]	IC50 [5]	IC50 [6]	IC50 [7]	IC50 [8]	IC50 [9]	IC50 [10]	IC50 [11]
CO[C@@]12[C@H](COC(N)=O)C3=C(C(=O)C(C)=C(Nc4ccc(CCc5ccc(NC6=C(C)C(=O)C7=C(C6=O)[C@@H](COC(N)=O)[C@@]6(OC)[C@H]8NC8CN76)cc5)cc4)C3=O)N1CC1N[C@@H]12 (stereo partly specified)	0.2 µg/mL (≈ 0.236 µM)	0.11 µg/mL (≈ 0.13 µM)	0.2 µg/mL	0.16 µg/mL (≈ 0.189 µM)	0.51 µg/mL (≈ 0.602 µM)	0.095 µg/mL (≈ 0.112 µM)	0.215 µg/mL (≈ 0.254 µM)	0.21 µg/mL (≈ 0.248 µM)	–	–	–
CO[C@@]12[C@H](COC(N)=O)C3=C(C(=O)C(C)=C(NCCCOCCCNC4=C(C)C(=O)C5=C(C4=O)[C@@H](COC(N)=O)[C@@]4(OC)[C@H]6NC6CN54)C3=O)N1CC1N[C@@H]12 (stereo partly specified)	–	–	–	–	> 1 µg/mL	> 10 µg/mL	> 1 µg/mL	–	–	–	–
CO[C@@]12[C@H](COC(N)=O)C3=C(C(=O)C(C)=C(NCc4ccc(CNC5=C(C)C(=O)C6=C(C5=O)[C@@H](COC(N)=O)[C@@]5(OC)[C@H]7NC7CN65)cc4)C3=O)N1CC1N[C@@H]12 (stereo partly specified)	–	–	–	–	> 1 µg/mL	> 1 µg/mL	> 1 µg/mL	–	–	–	–
CO[C@@]12[C@H](COC(N)=O)C3=C(C(=O)C(C)=C(N)C3=O)N1C[C@@H]1N[C@@H]12 [MITOMYCIN]	1.55 µg/mL (≈ 4.64 µM)	0.15 µg/mL (≈ 0.449 µM)	0.63 µg/mL	0.36 µg/mL (≈ 1.08 µM)	0.97 µg/mL (≈ 2.9 µM)	0.08 µg/mL (≈ 0.239 µM)	0.1 µg/mL (≈ 0.299 µM)	0.45 µg/mL (≈ 1.35 µM)	–	–	–
CO[C@@]12[C@H](COC(N)=O)C3=C(C(=O)C(C)=C(Nc4ccccc4)C3=O)N1C[C@@H]1N[C@@H]12	0.11 µg/mL (≈ 0.268 µM)	0.004 µg/mL (≈ 0.00975 µM)	0.09 µg/mL	0.05 µg/mL (≈ 0.122 µM)	–	–	–	0.06 µg/mL (≈ 0.146 µM)	0.02 µg/mL (≈ 0.0487 µM)	0.26 µg/mL (≈ 0.633 µM)	0.13 µg/mL (≈ 0.317 µM)
CO[C@@]12[C@H](COC(N)=O)C3=C(C(=O)C(C)=C(NCCOCCNC4=C(C)C(=O)C5=C(C4=O)[C@@H](COC(N)=O)[C@@]4(OC)[C@H]6NC6CN54)C3=O)N1CC1N[C@@H]12 (stereo partly specified)	–	–	–	–	> 10 µg/mL	> 10 µg/mL	–	–	–	–	–
CO[C@@]12[C@H](COC(N)=O)C3=C(C(=O)C(C)=C(N)C3=O)N1C[C@H]1[C@@H]2N1C(=O)CCCCC(=O)N1[C@@H]2CN3C4=C(C(=O)C(N)=C(C)C4=O)[C@H](COC(N)=O)[C@]3(OC)[C@@H]21	–	–	–	–	> 1 µg/mL	0.76 µg/mL (≈ 0.976 µM)	> 1 µg/mL	–	–	–	–
COC1=C(C)C(=O)C2=C(C1=O)[C@@H](COC(N)=O)[C@@]1(OC)[C@H]3N[C@H]3CN21 [MITOMYCIN A]	0.02 µg/mL (≈ 0.0573 µM)	0.006 µg/mL (≈ 0.0172 µM)	0.014 µg/mL	0.008 µg/mL (≈ 0.0229 µM)	0.009 µg/mL (≈ 0.0258 µM)	0.006 µg/mL (≈ 0.0172 µM)	0.008 µg/mL (≈ 0.0229 µM)	0.045 µg/mL (≈ 0.129 µM)	–	–	–
CO[C@@]12[C@H](COC(N)=O)C3=C(C(=O)C(C)=C(N)C3=O)N1C[C@H]1[C@@H]2N1C(=O)CCCC(=O)N1[C@H]2[C@@H]1CN1C3=C(C(=O)C(N)=C(C)C3=O)[C@@H](COC(N)=O)[C@@]21OC	–	–	–	–	> 1 µg/mL	0.67 µg/mL (≈ 0.876 µM)	> 1 µg/mL	–	–	–	–
CO[C@@]12[C@H](COC(N)=O)C3=C(C(=O)C(C)=C(N)C3=O)N1C[C@H]1[C@@H]2N1C(=O)CCCCCC(=O)N1[C@H]2[C@@H]1CN1C3=C(C(=O)C(N)=C(C)C3=O)[C@@H](COC(N)=O)[C@@]21OC	–	–	–	–	> 1 µg/mL	0.68 µg/mL (≈ 0.858 µM)	> 1 µg/mL	–	–	–	–
CO[C@@]12[C@H](COC(N)=O)C3=C(C(=O)C(C)=C(N)C3=O)N1C[C@H]1[C@@H]2N1C(=O)CCC(=O)N1[C@@H]2CN3C4=C(C(=O)C(N)=C(C)C4=O)[C@H](COC(N)=O)[C@]3(OC)[C@@H]21	–	–	–	–	> 1 µg/mL	0.67 µg/mL (≈ 0.892 µM)	> 1 µg/mL	–	–	–	–
CO[C@@]12[C@H](COC(N)=O)C3=C(C(=O)C(C)=C(NCCCNCCCNC4=C(C)C(=O)C5=C(C4=O)[C@@H](COC(N)=O)[C@@]4(OC)[C@H]6NC6CN54)C3=O)N1CC1N[C@@H]12 (stereo partly specified)	–	–	–	–	> 1 µg/mL	> 1 µg/mL	> 1 µg/mL	–	–	–	–
CO[C@@]12[C@H](COC(N)=O)C3=C(C(=O)C(C)=C(NCCNCCNC4=C(C)C(=O)C5=C(C4=O)[C@@H](COC(N)=O)[C@@]4(OC)[C@H]6NC6CN54)C3=O)N1CC1N[C@@H]12 (stereo partly specified)	–	–	–	–	> 1 µg/mL	> 1 µg/mL	0.98 µg/mL (≈ 1.33 µM)	–	–	–	–
CO[C@@]12[C@H](COC(N)=O)C3=C(C(=O)C(C)=C(Nc4ccc(Oc5ccc(NC6=C(C)C(=O)C7=C(C6=O)[C@@H](COC(N)=O)[C@@]6(OC)[C@H]8NC8CN76)cc5)cc4)C3=O)N1CC1N[C@@H]12 (stereo partly specified)	0.08 µg/mL (≈ 0.0958 µM)	0.06 µg/mL (≈ 0.0719 µM)	0.11 µg/mL	0.05 µg/mL (≈ 0.0599 µM)	0.32 µg/mL (≈ 0.383 µM)	0.062 µg/mL (≈ 0.0743 µM)	0.064 µg/mL (≈ 0.0767 µM)	0.14 µg/mL (≈ 0.168 µM)	–	–	–
